Assays:
[1] = Half life in rat liver microsomes at 1 uM incubated for 3 mins prior to NADPH addition by LC-MS/MS analysis; assay type: ADME
Liver microsome = assay: Intrinsic clearance in rat liver microsomes at 1 uM incubated for 3 mins prior to NADPH addition by LC-MS/MS analysis; assay type: ADME; conditions: 0.05 h
[2] = Half life in mouse liver microsomes at 1 uM incubated for 3 mins prior to NADPH addition by LC-MS/MS analysis; assay type: ADME, Microsome
[3] = Plasma concentration in Harlan C57BL/6 mouse at 20 mg/kg, sc after 1 hr by LC/MS/MS analysis; assay type: ADME, organism-based; set-up: dose 20 mg/kg, route subcutaneous
Procedure, shortened: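 Harlan mice were given a single subcutaneous dose at 5, 10 or 20 mg/kg. Blood was sampled at multiple time points over about 8 h, and each sample was used for both total circulating WBC count and plasma drug level. Counts and concentrations were plotted against time for each dose.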

NCCCCN(C[C@H]1Cc2ccccc2CN1)[C@H]1CCCc2cccnc21
half-life at 1 µM [1]: 39 min | CLH (Liver microsome): 35 µL/min/mg | half-life at 1 µM [2]: 22 min | concentration at 1 h [3]: 1540 ng/mL

From ChEMBL document CHEMBL3091329, “Discovery of tetrahydroisoquinoline-based CXCR4 antagonists” (ACS Med Chem Lett, 2013)
